The record followed here is ChEMBL document CHEMBL1123780, “2'-Fluorinated arabinonucleosides of 5-(2-haloalkyl)uracil: synthesis and antiviral activity” (1987).

For assay [1], the system named is Vero. Description: Proliferation of Vero cells by propagation on day 4 by measuring optical density (absorbance) at 30 ug/mL. The assay is classed as functional, Chlorocebus sabaeus. In outline:
(§1)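 Cells were suspended in medium with compound and seeded at low density in 24-well dishes (Vero 5×10^4, HEp-2 1×10^5 cells/well), four wells per condition, and grown 4 days. Cells were stained with 0.01% neutral red in PBS for 2 h at 37 °C, washed, dried, and dissolved in ethanol/0.1 M NaH₂PO₄ (1:1). OD was read at 546 nm, taken as proportional to cell number.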

Assay [2] relates to Vero. Description: Proliferation of Vero cells by propagation on day 4 by measuring optical density (absorbance) at 330 ug/mL. It is filed as functional, Chlorocebus sabaeus. In outline: as §1
The nature of assay [3]: Antiviral activity against VZV (Ellen) in human lung fibroblast (HLF-1) cells. It is filed as functional.
Assay [4] has as its system HEp-2. Description: Antiviral activity against HSV-2 (K979) in human epithelial (Hep-2) cells. The assay is classed as functional. In outline: (§2)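 CPE inhibition: serial 3-fold compound dilutions in E-MEM, then virus and cell suspension (E-MEM plus 15% fetal calf serum) added together. Cell input set for a confluent monolayer in 1-2 days, virus input for 90-100% CPE in infected controls at 3 days. Plates then fixed and stained, and CPE estimated against infected untreated controls. Uninfected compound-treated cells included.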

The test system of assay [5] is Vero. Description: Proliferation of Vero cells by propagation on day 4 by measuring optical density (absorbance) at 100 ug/mL. The assay is classed as functional, Chlorocebus sabaeus. A digest of the protocol: as §1
Assay [6] concerns HEp-2. Description: Proliferation of Hep-2 cells by propagation on day 4 by measuring optical density (absorbance) at 330 ug/mL. It is filed as functional, Homo sapiens. In outline: as §1
Assay [7] deals with HEp-2. Description: Antiviral activity against HSV-1 (Brand) in human epithelial (Hep-2) cells. The assay is classed as functional. In outline: as §2
The nature of assay [8]: Antiviral activity against HSV-1 (KOS) in Primary Rabbit Kidney (PRK) cells. As to conditions: Oryctolagus cuniculus. The assay is classed as functional.
Assay [9] has as its system Vero. Description: Antiviral activity against HSV-1 (Brand) in Vero cells. The assay is classed as functional. As to conditions: Chlorocebus sabaeus. In outline:
as §2

The test system of assay [10] is HEp-2. Description: Proliferation of Hep-2 cells by propagation on day 4 by measuring optical density (absorbance) at 100 ug/mL. The assay is classed as functional, Homo sapiens. A digest of the protocol:
as §1

Assay [11] concerns Vero. Description: Antiviral activity against HSV-2 (K979) in Vero cells. It is filed as functional. The conditions noted are these: Chlorocebus sabaeus. A digest of the protocol:
as §2

Assay [12] can be described thus: Antiviral activity against HSV-2 (G) in Primary Rabbit Kidney (PRK) cells. As to conditions: Oryctolagus cuniculus. The assay is classed as functional.
The test system of assay [13] is HEp-2. Description: Proliferation of Hep-2 cells by propagation on day 4 by measuring optical density (absorbance) at 30 ug/mL. It is filed as functional, Homo sapiens. A digest of the protocol: as §1

Converted amounts (≈) assume the structure as drawn.

As for `O=c1[nH]c(=O)n([C@@H]2O[C@H](CO)[C@@H](O)[C@@H]2F)cc1CCF`, the Control in assay [1] is reported as 98%; in assay [2], 90%; in assay [5], 87%; in [6] it was 72%; in [10], 105%; in assay [13], 113%. Besides, the MIC is 0.03 µg/mL (≈ 0.103 µM) in assay [3]; 0.1 µg/mL (≈ 0.342 µM) in assay [4]; 0.03 µg/mL (≈ 0.103 µM) in assay [7]; 0.2 µg/mL (≈ 0.684 µM) in [8]; 0.03 µg/mL (≈ 0.103 µM) in assay [9]; 0.3 µg/mL (≈ 1.03 µM) in assay [11]. Also, the MIC in assay [12] was 0.2 µg/mL (≈ 0.684 µM).

Take `O=c1[nH]c(=O)n([C@H]2C[C@H](O)[C@@H](CO)O2)cc1CCCl`: the Control in assay [1] turned out to be 84%; in [2], 82%; in assay [5] it was 91%; in [6] it was 86%; in assay [10], 99%; in [13], 104%. Also, the MIC came to 0.01 µg/mL (≈ 0.0344 µM) in assay [3]; 3 µg/mL (≈ 10.3 µM) in assay [4]; 0.03 µg/mL (≈ 0.103 µM) in [7]; 0.14 µg/mL (≈ 0.482 µM) in assay [8]; 0.01 µg/mL (≈ 0.0344 µM) in [9]; 30 µg/mL (≈ 103 µM) in [11]. Further, the MIC in assay [12] was 2.1 µg/mL (≈ 7.22 µM).

For `Nc1nc(=O)n([C@@H]2O[C@H](CO)[C@@H](O)[C@H]2F)cc1I`, the Control is given as 68% in assay [1]; 24% in assay [2]; 43% in assay [5]; 13% in [6]; 32% in [10]; 64% in assay [13]. Also, the MIC in assay [3] is 0.01 µg/mL (≈ 0.0269 µM); in assay [4] it was 0.03 µg/mL (≈ 0.0808 µM); in [7], 0.01 µg/mL (≈ 0.0269 µM); in assay [8] it was 0.02 µg/mL (≈ 0.0539 µM); in assay [9] it was 0.01 µg/mL (≈ 0.0269 µM); in [11], 0.1 µg/mL (≈ 0.269 µM). Further, the MIC in assay [12] is 0.03 µg/mL (≈ 0.0808 µM).

Turning to `NC1=NC(=O)C2N=CN(COCCO)C2=N1` (stereo not drawn), the Control came out at 77% in assay [1]; 56% in [2]; 73% in [5]; 41% in [6]; 78% in assay [10]; 89% in [13]. The MIC in [4] amounted to 3 µg/mL (≈ 13.3 µM); in assay [7] it was 1 µg/mL (≈ 4.44 µM); in [8], 0.06 µg/mL (≈ 0.266 µM); in assay [9] it was 0.003 µg/mL (≈ 0.0133 µM); in assay [11], 1 µg/mL (≈ 4.44 µM); in assay [12] it was 0.04 µg/mL (≈ 0.178 µM).

Regarding `O=c1[nH]c(=O)n([C@@H]2O[C@H](CO)[C@@H](O)[C@@H]2F)cc1CCCl`, the Control in [1] is reported as 75%; in assay [2], 63%; in assay [5], 74%; in assay [6] it was 68%; in assay [10] it was 107%; in assay [13], 116%. The MIC was determined as 0.1 µg/mL (≈ 0.324 µM) in assay [3]; 1 µg/mL (≈ 3.24 µM) in assay [4]; 0.1 µg/mL (≈ 0.324 µM) in [7]; 0.3 µg/mL (≈ 0.972 µM) in [8]; 0.3 µg/mL (≈ 0.972 µM) in assay [9]; 10 µg/mL (≈ 32.4 µM) in assay [11]. This compound displayed an MIC in assay [12] of 2 µg/mL (≈ 6.48 µM).

On to `O=c1[nH]c(=O)n([C@H]2C[C@H](O)[C@@H](CO)O2)cc1CCF`, for which the Control in assay [1] worked out at 94%; in assay [2] it was 71%; in assay [5], 97%; in [6], 60%; in [10] it was 86%; in assay [13], 97%. For the same compound, the MIC in assay [3] came out at 3 µg/mL (≈ 10.9 µM); in assay [4], 1 µg/mL (≈ 3.65 µM); in assay [7], 0.03 µg/mL (≈ 0.109 µM); in assay [8], 0.58 µg/mL (≈ 2.11 µM); in assay [9], 0.1 µg/mL (≈ 0.365 µM); in assay [11] it was 3 µg/mL (≈ 10.9 µM). The MIC in [12] amounted to 1.5 µg/mL (≈ 5.47 µM).

As for `O=c1[nH]c(=O)n(C2O[C@H](CO)[C@@H](O)[C@@H]2O)cc1CCCl` (stereo partly drawn), the MIC in assay [4] was found to be 100 µg/mL (≈ 326 µM); in [7], 30 µg/mL (≈ 97.8 µM); in [9], 30 µg/mL (≈ 97.8 µM); in [11], 100 µg/mL (≈ 326 µM).

For the compound `Cc1cn([C@@H]2O[C@H](CO)[C@@H](O)[C@@H]2F)c(=O)[nH]c1=O` [5-METHYL-2'-FLUOROARAURACIL], the Control is 7% in assay [1]; 0% in assay [2]; 6% in [5]; 0% in assay [6]; 3% in assay [10]; 36% in assay [13]. The MIC worked out at 0.001 µg/mL (≈ 0.00384 µM) in assay [3]; 0.1 µg/mL (≈ 0.384 µM) in assay [4]; 0.3 µg/mL (≈ 1.15 µM) in assay [7]; 0.04 µg/mL (≈ 0.154 µM) in assay [8]; 0.03 µg/mL (≈ 0.115 µM) in assay [9]; 0.3 µg/mL (≈ 1.15 µM) in assay [11]. Moreover, in assay [12], the MIC came to 0.02 µg/mL (≈ 0.0769 µM).

Take `O=c1[nH]c(=O)n([C@H]2C[C@H](O)[C@@H](CO)O2)cc1/C=C/Br` [BRIVUDINE]: the Control is on record as 74% in [1]; 55% in assay [2]; 71% in assay [5]; 31% in assay [6]; 68% in [10]; 79% in [13]. Also, the MIC in [3] stood at 0.001 µg/mL (≈ 0.003 µM); in assay [4], 3 µg/mL (≈ 9.01 µM); in [7] it was 0.01 µg/mL (≈ 0.03 µM); in assay [8], 0.007 µg/mL (≈ 0.021 µM); in [9], 0.001 µg/mL (≈ 0.003 µM); in [11] it was 30 µg/mL (≈ 90.1 µM). Also, the MIC in assay [12] worked out at 2.3 µg/mL (≈ 6.9 µM).

Take `O=c1[nH]c(=O)n([C@@H]2O[C@H](CO)[C@@H](O)[C@@H]2F)cc1I` [FIALURIDINE]: the Control is recorded as 37% in assay [1]; 0% in assay [2]; 6% in assay [5]; 0% in [6]; 13% in [10]; 49% in assay [13]. Besides, the MIC in assay [3] came out at 0.003 µg/mL (≈ 0.00806 µM); in assay [4], 0.1 µg/mL (≈ 0.269 µM); in assay [7] it was 0.01 µg/mL (≈ 0.0269 µM); in [8] it was 0.02 µg/mL (≈ 0.0538 µM); in assay [9], 0.01 µg/mL (≈ 0.0269 µM); in assay [11], 0.1 µg/mL (≈ 0.269 µM). The compound further registered an MIC in assay [12] of 0.02 µg/mL (≈ 0.0538 µM).

For `O=c1[nH]c(=O)n([C@H]2C[C@H](O)[C@@H](CO)O2)cc1I` [IDOXURIDINE], the Control in [1] was 61%; in [2], 16%; in assay [5], 34%; in assay [6] it was 0%; in assay [10], 20%; in assay [13], 61%. Further, the MIC in assay [3] was 10 µg/mL (≈ 28.2 µM); in [4] it was 0.3 µg/mL (≈ 0.847 µM); in assay [7], 0.3 µg/mL (≈ 0.847 µM); in [8], 0.2 µg/mL (≈ 0.565 µM); in [9], 0.1 µg/mL (≈ 0.282 µM); in [11], 1 µg/mL (≈ 2.82 µM). Besides, the MIC in [12] turned out to be 0.91 µg/mL (≈ 2.57 µM).
